The structures appear in SMILES notation. ≈ marks a conversion by molar mass, not a printed value.

Data set [1] has as its system Staphylococcus aureus. As to the kind of experiment: Minimal inhibitory concentration of compound against Staphylococcus aureus Tour determined in iso-sensitest broth supplemented with 30% bovine serum and an inoculum of 10e4 cfu/mL.
The subject of another data set is Enterococcus faecalis. In words: Minimal inhibitory concentration of compound against Streptococcus faecalis AACC7080. It is filed as functional. The essentials:
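For S. faecalis, 2-fold dilution MIC in a microtiter system using Iso-sensitest broth and a final inoculum of about 10⁴ cfu/mL. Incubation was 18–24 h at 37 °C. The endpoint was the lowest concentration without visible growth.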

In data set [2] the test system is Staphylococcus epidermidis. As to the kind of experiment: Minimal inhibitory concentration of compound against […] ATCC 12228. It is filed as functional.
In data set [3] the test system is Staphylococcus aureus. As to the kind of experiment: Minimal inhibitory concentration of compound against Staphylococcus aureus Tour in an inoculum of 10e6 cfu/mL. It is filed as functional. The essentials: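 Twofold microtiter broth dilution in Iso-sensitest broth, with the inoculum raised to 10⁶ cfu/mL. After 18–24 h at 37 °C, MIC was read as the lowest concentration giving no visible growth.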

The test system of the next data set is Streptococcus pneumoniae. In words: Minimal inhibitory concentration of compound against Streptococcus pneumoniae UC41. It is filed as functional. The essentials: (§1)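 Streptococci were tested by 2-fold broth microdilution in Todd-Hewitt broth, with a final inoculum of about 10⁴ cfu/mL. After 18–24 h at 37 °C, MIC was read as the lowest concentration with no visible growth.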

In another data set the test system is Streptococcus pyogenes. In words: Minimal inhibitory concentration of compound against Streptococcus pyogenes C203. It is filed as functional. The procedure, abridged:
as §1

Data set [4] has as its system Staphylococcus aureus. In words: Minimal inhibitory concentration of compound against Staphylococcus aureus Tour. It is filed as functional. The essentials:
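Broth MIC by 2-fold serial dilution in microtiter format, in Iso-sensitest broth, with a final inoculum of about 10⁴ cfu/mL. Plates were incubated 18–24 h at 37 °C. MIC was taken as the lowest concentration with no visible growth.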

Data set [5] is described as follows: Association constant for compound at 31 degree C was determined. It is filed as ADME. The procedure, abridged:
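UV difference spectroscopy at 31 °C. Antibiotic at 25 μM in 10% methanol/0.02 M sodium citrate buffer, pH 5, sat in sample and reference cells (4-cm path). Ac-D-Ala-D-Ala was added from a 4 mM stock to the sample cell, with buffer added to the reference. The absorbance change was read at 282–285 nm. K_A came from Scatchard plots, with antibiotic concentration set by UV at 279 nm.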

Consider `CN(C)CCCNC(=O)[C@H]1NC(=O)[C@H]2NC(=O)[C@H](NC(=O)[C@@H]3NC(=O)[C@H]4NC(=O)[C@@H](Cc5ccc(c(Cl)c5)Oc5cc3cc(c5O)Oc3ccc(cc3Cl)[C@H]2O)NC(=O)[C@H](N)c2ccc(O)c(c2)Oc2cc(O)cc4c2)c2ccc(O)c(c2)-c2c(O)cc(O)cc21`, for which the MIC against Staphylococcus aureus [1] worked out at 0.25 µg/mL (≈ 0.195 µM); with Enterococcus faecalis, 0.12 µg/mL (≈ 0.0935 µM); in data set [2], 0.016 µg/mL (≈ 0.0125 µM); in the data set with Staphylococcus aureus [3], 0.12 µg/mL (≈ 0.0935 µM); against Streptococcus pneumoniae, 0.06 µg/mL (≈ 0.0468 µM); against Streptococcus pyogenes it was 0.06 µg/mL (≈ 0.0468 µM). The compound further registered an MIC in the data set with Staphylococcus aureus [4] of 0.06 µg/mL (≈ 0.0468 µM).

Consider `CC(=O)N[C@@H]1[C@H](O[C@@H]2c3ccc(c(Cl)c3)Oc3cc4cc(c3O)Oc3ccc(cc3Cl)C[C@H]3NC(=O)[C@H](N)c5ccc(O)c(c5)Oc5cc(O)cc(c5)[C@H](NC3=O)C(=O)N[C@H]4C(=O)N[C@H]3C(=O)N[C@@H]2C(=O)N[C@H](C(=O)O)c2cc(O)cc(O)c2-c2cc3ccc2O)O[C@@H](CO)[C@@H](O)[C@@H]1O`, for which the MIC in the data set on Staphylococcus aureus [1] was 0.5 µg/mL (≈ 0.357 µM); in the data set on Enterococcus faecalis, 1 µg/mL (≈ 0.713 µM); in data set [2], 0.12 µg/mL (≈ 0.0856 µM); in the data set on Staphylococcus aureus [3], 0.25 µg/mL (≈ 0.178 µM); against Streptococcus pneumoniae, 1 µg/mL (≈ 0.713 µM); with Streptococcus pyogenes, 0.5 µg/mL (≈ 0.357 µM). The compound also came in with an MIC against Staphylococcus aureus [4] of 0.5 µg/mL (≈ 0.357 µM).

Consider `N[C@H]1C(=O)N[C@@H]2Cc3ccc(c(Cl)c3)Oc3cc4cc(c3O)Oc3ccc(cc3Cl)[C@@H](O)[C@@H]3NC(=O)[C@H](NC(=O)[C@@H]4NC(=O)[C@@H](NC2=O)c2cc(O)cc(c2)Oc2cc1ccc2O)c1ccc(O)c(c1)-c1c(O)cc(O)cc1[C@@H](C(=O)NC1CN2CCC1CC2)NC3=O` (some centres not stated), for which the MIC with Staphylococcus aureus [1] was 0.5 µg/mL (≈ 0.383 µM); against Enterococcus faecalis, 0.12 µg/mL (≈ 0.0918 µM); in data set [2] it was 0.06 µg/mL (≈ 0.0459 µM); with Staphylococcus aureus [3] it was 0.12 µg/mL (≈ 0.0918 µM); in the data set with Streptococcus pneumoniae it was 0.06 µg/mL (≈ 0.0459 µM); against Streptococcus pyogenes it was 0.06 µg/mL (≈ 0.0459 µM). This compound displayed an MIC in the data set with Staphylococcus aureus [4] of 0.12 µg/mL (≈ 0.0918 µM).

For `CC(=O)N[C@@H]1[C@H](O[C@@H]2c3ccc(c(Cl)c3)Oc3cc4cc(c3O)Oc3ccc(cc3Cl)C[C@H]3NC(=O)[C@H](N)c5ccc(O)c(c5)Oc5cc(O)cc(c5)[C@H](NC3=O)C(=O)N[C@H]4C(=O)N[C@H]3C(=O)N[C@@H]2C(=O)N[C@H](C(=O)O)c2cc(O)cc(O[C@H]4O[C@H](CO)[C@@H](O)[C@@H](O)[C@@H]4O)c2-c2cc3ccc2O)O[C@@H](CO)[C@@H](O)[C@@H]1O`, the MIC amounted to 0.5 µg/mL (≈ 0.32 µM) with Staphylococcus aureus [1]; 2 µg/mL (≈ 1.28 µM) against Enterococcus faecalis; 0.25 µg/mL (≈ 0.16 µM) in data set [2]; 0.5 µg/mL (≈ 0.32 µM) with Staphylococcus aureus [3]; 0.5 µg/mL (≈ 0.32 µM) in the data set with Streptococcus pneumoniae; 0.5 µg/mL (≈ 0.32 µM) in the data set with Streptococcus pyogenes. The MIC against Staphylococcus aureus [4] was found to be 0.25 µg/mL (≈ 0.16 µM).

For `CCCCCCCCCC(=O)N[C@@H]1[C@H](Oc2c3cc4cc2Oc2ccc(cc2Cl)[C@@H](O[C@@H]2O[C@@H](CO)[C@@H](O)[C@H](O)[C@@H]2NC(C)=O)[C@@H]2NC(=O)[C@H](NC(=O)[C@@H]4NC(=O)[C@H]4NC(=O)[C@@H](Cc5ccc(c(Cl)c5)O3)NC(=O)[C@H](N)c3ccc(O)c(c3)Oc3cc(O)cc4c3)c3ccc(O)c(c3)-c3c(O[C@H]4O[C@H](CO)[C@@H](O)[C@@H](O)[C@@H]4O)cc(O)cc3[C@@H](C(=O)O)NC2=O)O[C@@H](CO)[C@@H](O)[C@@H]1O`, the MIC is 0.5 µg/mL (≈ 0.266 µM) against Staphylococcus aureus [1]; 0.12 µg/mL (≈ 0.0638 µM) with Enterococcus faecalis; 0.25 µg/mL (≈ 0.133 µM) in data set [2]; 0.5 µg/mL (≈ 0.266 µM) in the data set with Staphylococcus aureus [3]; 0.06 µg/mL (≈ 0.0319 µM) in the data set on Streptococcus pneumoniae; 0.06 µg/mL (≈ 0.0319 µM) with Streptococcus pyogenes. This compound showed an MIC in the data set on Staphylococcus aureus [4] of 0.12 µg/mL (≈ 0.0638 µM). The KA in data set [5] stood at 1100000 M⁻¹.

Regarding `CCCCCCCCCC(=O)N[C@@H]1[C@H](Oc2c3cc4cc2Oc2ccc(cc2Cl)[C@@H](O[C@@H]2O[C@@H](CO)[C@@H](O)[C@H](O)[C@@H]2NC(C)=O)[C@@H]2NC(=O)[C@H](NC(=O)[C@@H]4NC(=O)[C@H]4NC(=O)[C@@H](Cc5ccc(c(Cl)c5)O3)NC(=O)[C@H](N)c3ccc(O)c(c3)Oc3cc(O)cc4c3)c3ccc(O)c(c3)-c3c(O[C@H]4O[C@H](CO)[C@@H](O)[C@@H](O)[C@@H]4O)cc(O)cc3[C@@H](C(=O)N(C)C)NC2=O)O[C@@H](CO)[C@@H](O)[C@@H]1O`, the MIC against Staphylococcus aureus [1] came out at 0.5 µg/mL (≈ 0.262 µM); against Enterococcus faecalis, 0.12 µg/mL (≈ 0.0629 µM); in data set [2], 0.06 µg/mL (≈ 0.0315 µM); in the data set on Staphylococcus aureus [3], 0.12 µg/mL (≈ 0.0629 µM); in the data set on Streptococcus pneumoniae it was 0.06 µg/mL (≈ 0.0315 µM); in the data set with Streptococcus pyogenes, 0.06 µg/mL (≈ 0.0315 µM). This compound also displayed an MIC in the data set with Staphylococcus aureus [4] of 0.12 µg/mL (≈ 0.0629 µM).

With `CN(C)CCCNC(=O)[C@H]1NC(=O)[C@H]2NC(=O)[C@H](NC(=O)[C@@H]3NC(=O)[C@H]4NC(=O)[C@@H](Cc5ccc(c(Cl)c5)Oc5cc3cc(c5O)Oc3ccc(cc3Cl)[C@H]2O)NC(=O)Cc2ccc(O)c(c2)Oc2cc(O)cc4c2)c2ccc(O)c(c2)-c2c(O)cc(O)cc21`, the MIC was found to be 4 µg/mL (≈ 3.15 µM) in the data set with Staphylococcus aureus [1]; 0.12 µg/mL (≈ 0.0946 µM) against Enterococcus faecalis; 0.12 µg/mL (≈ 0.0946 µM) in data set [2]; 0.12 µg/mL (≈ 0.0946 µM) against Staphylococcus aureus [3]; 0.2 µg/mL (≈ 0.158 µM) against Streptococcus pneumoniae; 0.12 µg/mL (≈ 0.0946 µM) in the data set with Streptococcus pyogenes. Besides, the MIC against Staphylococcus aureus [4] came out at 0.12 µg/mL (≈ 0.0946 µM).

Consider `CC(=O)N[C@@H]1[C@H](O[C@@H]2c3ccc(c(Cl)c3)Oc3cc4cc(c3O)Oc3ccc(cc3Cl)C[C@H]3NC(=O)Cc5ccc(O)c(c5)Oc5cc(O)cc(c5)[C@H](NC3=O)C(=O)N[C@H]4C(=O)N[C@H]3C(=O)N[C@@H]2C(=O)N[C@H](C(=O)O)c2cc(O)cc(O[C@H]4O[C@H](CO)[C@@H](O)[C@@H](O)[C@@H]4O)c2-c2cc3ccc2O)O[C@@H](CO)[C@@H](O)[C@@H]1O`, for which the MIC came to 16 µg/mL (≈ 10.3 µM) against Staphylococcus aureus [1]; 4 µg/mL (≈ 2.58 µM) in the data set on Enterococcus faecalis; 1 µg/mL (≈ 0.645 µM) in data set [2]; 8 µg/mL (≈ 5.16 µM) against Staphylococcus aureus [3]; 4 µg/mL (≈ 2.58 µM) in the data set with Streptococcus pneumoniae; 4 µg/mL (≈ 2.58 µM) in the data set with Streptococcus pyogenes. Further, the MIC with Staphylococcus aureus [4] is 2 µg/mL (≈ 1.29 µM).

As to `CC(=O)N[C@@H]1[C@H](O[C@@H]2c3ccc(c(Cl)c3)Oc3cc4cc(c3O)Oc3ccc(cc3Cl)C[C@H]3NC(=O)Cc5ccc(O)c(c5)Oc5cc(O)cc(c5)[C@H](NC3=O)C(=O)N[C@H]4C(=O)N[C@H]3C(=O)N[C@@H]2C(=O)N[C@H](C(=O)O)c2cc(O)cc(O)c2-c2cc3ccc2O)O[C@@H](CO)[C@@H](O)[C@@H]1O`, the MIC against Staphylococcus aureus [1] is 16 µg/mL (≈ 11.5 µM); against Enterococcus faecalis, 8 µg/mL (≈ 5.77 µM); in data set [2] it was 1 µg/mL (≈ 0.721 µM); with Staphylococcus aureus [3] it was 2 µg/mL (≈ 1.44 µM); in the data set on Streptococcus pneumoniae, 2 µg/mL (≈ 1.44 µM); against Streptococcus pyogenes it was 8 µg/mL (≈ 5.77 µM). Moreover, in the data set with Staphylococcus aureus [4], the MIC turned out to be 2 µg/mL (≈ 1.44 µM).

As to `CCCCCCCCCC(=O)N[C@@H]1[C@H](Oc2c3cc4cc2Oc2ccc(cc2Cl)[C@@H](O[C@@H]2O[C@@H](CO)[C@@H](O)[C@H](O)[C@@H]2NC(C)=O)[C@@H]2NC(=O)[C@H](NC(=O)[C@@H]4NC(=O)[C@H]4NC(=O)[C@@H](Cc5ccc(c(Cl)c5)O3)NC(=O)Cc3ccc(O)c(c3)Oc3cc(O)cc4c3)c3ccc(O)c(c3)-c3c(O[C@H]4O[C@H](CO)[C@@H](O)[C@@H](O)[C@@H]4O)cc(O)cc3[C@@H](C(=O)N(C)C)NC2=O)O[C@@H](CO)[C@@H](O)[C@@H]1O`, the MIC against Staphylococcus aureus [1] came out at 4 µg/mL (≈ 2.11 µM); in the data set on Enterococcus faecalis, 0.25 µg/mL (≈ 0.132 µM); in data set [2] it was 0.12 µg/mL (≈ 0.0634 µM); against Staphylococcus aureus [3], 1 µg/mL (≈ 0.529 µM); in the data set on Streptococcus pneumoniae, 0.12 µg/mL (≈ 0.0634 µM); with Streptococcus pyogenes, 0.12 µg/mL (≈ 0.0634 µM). Further, the MIC with Staphylococcus aureus [4] was found to be 0.12 µg/mL (≈ 0.0634 µM). The KA in data set [5] was 200000 M⁻¹.

The values are drawn from ChEMBL document CHEMBL1124384, “Deaminoteicoplanin and its derivatives. Synthesis, antibacterial activity, and binding strength to Ac-D-Ala-D-Ala” (J Med Chem, 1989).
